Data from PubChem BioAssay AID686992 (Broad Institute, 2013).
The whole screen tested about 260,000 compounds, of which about 960 (0.37%) were called active. Many of the other results were omitted from the sample, so actives are more common in it than they were. A number with no mark means an inactive call.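 The calls were made as follows: active = mean E-selectin-positive cell signal at least 10% of the positive control, reached in at least 60% of replicates, without over 20% cell loss; inconclusive = no rule given, readout overlaps actives, possibly toxicity-flagged; inactive = the rest, including those meeting only one limit.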

target: E-selectin (Homo sapiens) (UniProt P16581); test: E-selectin induction in HUVECs, primary screen, imaging, HUVEC, immunofluorescence imaging, single point (AID 686992); conditions: at 7.58 µM, hits give high values, normalized: neutral wells 0, TNF-alpha wells 100;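 also: measured in HUVEC primary endothelial cells; signal is the percent of cells scored E-selectin positive by PE staining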
Summary of the method: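 Test system: HUVEC | Signal: Immunofluorescence imaging | Read-out: Percent E-selectin-positive cells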

Chain of E-selectin (Homo sapiens) (P16581 whole entry, looked up): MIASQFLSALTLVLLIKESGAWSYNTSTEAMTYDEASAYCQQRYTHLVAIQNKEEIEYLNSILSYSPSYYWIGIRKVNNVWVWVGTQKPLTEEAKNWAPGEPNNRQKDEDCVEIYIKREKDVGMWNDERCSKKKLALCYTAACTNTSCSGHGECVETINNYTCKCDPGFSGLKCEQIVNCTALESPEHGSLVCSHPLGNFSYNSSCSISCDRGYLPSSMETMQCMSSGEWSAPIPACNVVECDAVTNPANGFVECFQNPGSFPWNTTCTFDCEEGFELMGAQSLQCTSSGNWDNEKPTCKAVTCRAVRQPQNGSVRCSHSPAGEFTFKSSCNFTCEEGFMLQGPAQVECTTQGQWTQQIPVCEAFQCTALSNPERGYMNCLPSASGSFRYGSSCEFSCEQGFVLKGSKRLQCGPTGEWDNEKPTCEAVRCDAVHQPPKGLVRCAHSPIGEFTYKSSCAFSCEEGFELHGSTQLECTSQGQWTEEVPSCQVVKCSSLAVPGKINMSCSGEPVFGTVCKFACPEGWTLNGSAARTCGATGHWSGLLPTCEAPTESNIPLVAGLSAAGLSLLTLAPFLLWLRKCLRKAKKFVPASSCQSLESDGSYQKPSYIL

Row | Compound | activation
1 | O=C(Nc1ccc(S(=O)(=O)N2CCCCC2)cc1)C1CC(=O)N(c2ccc(F)cc2)C1 (centres undefined) | -0.119%
2 | CCCCSCCCNC(=O)C1CCC(CNS(=O)(=O)c2ccc(NC(C)=O)cc2)CC1 (centres undefined) | 58.2% (active)
3 | CC1COc2ccccc2N1S(=O)(=O)c1ccccc1 (centres undefined) | 0.485%
4 | COc1ccc(OC)c(C(O)c2ncc(-c3cccc(C(F)(F)F)c3)[nH]2)c1 (centres undefined) | -0.085%
5 | CC1CC(=O)Nc2ccccc2N1C(=O)COc1ccc2cc(Br)ccc2c1 (centres undefined) | 0.0775%
6 | COc1ccc(C2=NN(C(C)=O)C(c3ccccc3)C2)cc1 (centres undefined) | 0.176%
7 | Cc1noc(C)c1NC(=O)Nc1ccc2c(c1)CC(=O)N([C@H](C)CO)C[C@@H](C)[C@@H](CN(C)Cc1ccc(C(F)(F)F)cc1)O2 | -0.087%
8 | CSc1ccc(CN2CCC2(C)C(=O)NCc2ccccc2Br)cc1 (centres undefined) | -0.129%
9 | Cc1c(C(=O)Nc2cccc(-c3nnc4n3CCCCC4)c2)oc2ccccc12 | -1.41%
10 | C[C@H]1CN([C@@H](C)CO)C(=O)Cc2cc(NC(=O)Cn3cnnn3)ccc2O[C@H]1CN(C)Cc1ccc(C(=O)O)cc1 | -4.49%
11 | Cc1ccc(S(=O)(=O)N(C)C[C@@H]2Oc3c(NC(=O)Nc4ccccc4)cccc3C(=O)N([C@H](C)CO)C[C@H]2C)cc1 | 0.069%
12 | CCC(C)CN1C(=O)CSCC1(C)C(=O)NCc1ccccc1 (centres undefined) | 0.0415%
13 | O=C(Cc1ccc(-n2c(=O)c3sccc3n(Cc3ccc(F)cc3)c2=O)cc1)NCc1ccco1 | 159% (active)
14 | C[C@H]1CN([C@@H](C)CO)C(=O)c2cc(Br)cnc2O[C@H]1CN(C)Cc1cccc(F)c1 | 87.1% (active)
15 | COC(=O)[C@@H]1[C@@H](CO)[C@@H]2Cn3c(ccc(-c4ccc(OC)cc4)c3=O)[C@@H]2N1C | 0.459%
16 | CCC(=O)N1CC2(C1)[C@H](c1ccc(-c3ccc(C)cc3)cc1)[C@H](CO)N2S(C)(=O)=O | -0.277%
17 | CCOC(=O)C1CSCCS(=O)(=O)N1Cc1ccc(Cl)cc1 (centres undefined) | 0.0275%
18 | Cc1ccccc1NC(=O)c1cc(S(=O)(=O)Nc2cccc(C(=O)O)c2)ccc1Cl | 65.6% (active)
19 | C[C@H]1CN([C@@H](C)CO)C(=O)c2cccc(NC(=O)c3cnccn3)c2O[C@@H]1CN(C)Cc1ccc(Oc2ccccc2)cc1 | 0.0435%
20 | COC(=O)C[C@H]1CC[C@@H](NC(=O)c2ccccc2)[C@@H](CO)O1 | -0.322%
21 | COC(=O)C[C@H]1CC[C@H]2[C@@H](COc3ccc(NC(=O)C4CC4)cc3C(=O)N2C)O1 | 84.9% (active)
22 | Cc1ccc(C(=O)NCC(=O)NCc2cc(=O)n(C)c(=O)n2C)cc1 | 0.0495%
23 | COc1ccc(NC(=O)N(C)C[C@@H]2OCCCC[C@@H](C)Oc3ccc(NS(C)(=O)=O)cc3C(=O)N([C@@H](C)CO)C[C@H]2C)cc1 | 0.098%
24 | CC(=O)OCC1(O)CC23CCC4c5ccoc5CCC4(C)C2CCC1C3 (centres undefined) | 0.708%
25 | Cc1cnc(CN(C)C(=O)CC2C(=O)NCCN2Cc2cccc(F)c2F)[nH]1 (centres undefined) | -0.473%

Row | Compound | activation
26 | C[C@H]1CN([C@@H](C)CO)C(=O)c2cccc(NC(=O)Nc3ccc(C(F)(F)F)cc3)c2O[C@H]1CN(C)C(=O)NC1CCCCC1 | -0.0925%
27 | COC(=O)C[C@@H]1CC[C@H]2[C@H](COc3ccc(NC(=O)c4ccccc4F)cc3C(=O)N2C)O1 | 0.0145%
28 | CO[C@@H]1CN(C)C(=O)c2cc(NS(=O)(=O)c3ccc(C)cc3)ccc2OC[C@H](C)N(Cc2nccs2)C[C@@H]1C | -0.0505%
29 | CCC(=O)Nc1ccc2c(c1)OC[C@H](C)N(CC1CCOCC1)C[C@@H](C)[C@@H](OC)CN(C)C2=O | 0.195%
30 | COc1cc(OC)cc(-c2cc3ccc(F)cc3cn2)c1 | 0.221%
31 | CN1C(=O)c2cc(NC(=O)C3CCCC3)ccc2OC[C@H]2O[C@H](CC(=O)NCc3ccccc3F)CC[C@H]21 | 0.0215%
32 | CC1(C)OC(=O)C2=C(C[C@@H](C3CCCC3)O[C@@H]2c2ccc(Cl)cc2)O1 | -0.0095%
33 | CC(C)C(c1nnnn1C1CCCCC1)N1CCN(C(=O)c2ccco2)CC1 (centres undefined) | 39.5% (active)
34 | O=C(N[C@H]1C=C[C@@H](CC(=O)N2CCc3ccccc3C2)O[C@@H]1CO)C1CCOCC1 | -0.136%
35 | COc1ccc(Sc2ccc(NC(=O)c3cccc(Cl)c3)cc2C#N)cc1 | 2.08%
36 | COc1ccc(C(C)(O)c2nc(-c3ccc(C)c(C)c3)cs2)cc1 (centres undefined) | -0.298%
37 | COC(=O)C(C)NC(=O)COc1ccc2ccccc2c1 (centres undefined) | 0.228%
38 | CN[C@H]1C[C@H]2c3cc(Oc4ccccc4C)ccc3CCN2C(=O)[C@H]1[C@H](C)O | -1.54%
39 | COCCCn1c(-c2cccs2)nc2nc3ccccc3nc21 | 42.8% (active)
40 | COc1ccc(N2CCN(C(=O)c3ccccc3NC(=O)C3=C(C)OCCS3)CC2)cc1 | 54.3% (active)
41 | COc1ccc(C(C)(O)c2nc(-c3cc(F)cc(F)c3)cs2)cc1 (centres undefined) | 0.357%
42 | Cc1cc2nc(-c3ccc(F)cc3)c(Cc3ccsc3)n2c(C)c1Br | 0.0835%
43 | O=S(=O)(NCCCN1CCOCC1)c1ccc(F)c(Cl)c1 | 82.5% (active)
44 | C[C@@H]1CN([C@@H](C)CO)C(=O)Cc2cc(NC(=O)NC3CCCCC3)ccc2O[C@H]1CN(C)C(=O)Nc1ccc(C(F)(F)F)cc1 | 0.389%
45 | CCOC(=O)C1C(C)C(C(C)(C)C)N(S(=O)(=O)c2ccc(C)cc2)C1c1ccccc1 (centres undefined) | -0.306%
46 | COCCCNC(=O)C1CCC(CNS(=O)(=O)c2ccc(OC)cc2)CC1 (centres undefined) | -0.0375%
47 | CO[C@H]1CN(C)C(=O)c2cc(NC(=O)C3CCOCC3)ccc2OC[C@@H](C)N(Cc2cccnc2)C[C@@H]1C | -0.0535%
48 | Cc1ccc(Nc2nnc(SC(C)C(=O)NC3CC3)s2)cc1 (centres undefined) | -0.687%
49 | C[C@@H]1CN([C@@H](C)CO)C(=O)c2cc(-c3ccccc3F)cnc2O[C@@H]1CN(C)Cc1cccc(F)c1 | -0.0955%
